Reference: ChEMBL document CHEMBL4118078, “Developing pyridazine-3-carboxamides to be CB2 agonists: The design, synthesis, structure-activity relationships and docking studies” (Eur J Med Chem, 2017)

Columns and labels:
Homo sapiens = species: Homo sapiens; experiment: Selectivity index, ratio of EC50 for CB1 receptor (unknown origin) to EC50 for CB2 receptor (unknown origin)
Cannabinoid receptor 2 [1] = biological target: T1, Cannabinoid receptor 2 (Homo sapiens, UniProt P34972); experiment: Agonist activity at CB2 receptor (unknown origin) expressed in CHO cells assessed as induction of calcium mobilization by fluo-4 AM dye-based fluorescence assay relative to CP55940; type: functional, cell-based
Method in brief: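 Cell-based calcium mobilization, agonist mode, with CP55940 as positive control. Compounds giving more than 50% activation in a single-concentration 10 µM primary screen were run in dose-response to derive EC50.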

Cannabinoid receptor 1 [2] = biological target: T2, Cannabinoid receptor 1 (Homo sapiens, UniProt P21554); experiment: Agonist activity at CB1 receptor (unknown origin) expressed in CHO cells assessed as induction of calcium mobilization by fluo-4 AM dye-based fluorescence assay; type: functional, cell-based
Cannabinoid receptor 1 [3] = biological target: T2, Cannabinoid receptor 1; experiment: Agonist activity at CB1 receptor (unknown origin) expressed in CHO cells assessed as induction of calcium mobilization at 10 uM by fluo-4 AM dye-based fluorescence assay relative to CP55940; type: functional, cell-based
Cannabinoid receptor 2 [4] = biological target: T1, Cannabinoid receptor 2; experiment: Agonist activity at CB2 receptor (unknown origin) expressed in CHO cells assessed as induction of calcium mobilization at 10 uM by fluo-4 AM dye-based fluorescence assay relative to CP55940; type: functional, cell-based
Cannabinoid receptor 2 [5] = biological target: T1, Cannabinoid receptor 2; experiment: Agonist activity at CB2 receptor (unknown origin) expressed in CHO cells assessed as induction of calcium mobilization by fluo-4 AM dye-based fluorescence assay; type: functional, cell-based
Cannabinoid receptor 2 [6] = biological target: T1, Cannabinoid receptor 2; experiment: Antagonist activity at CB2 receptor (unknown origin) expressed in CHO cells assessed as inhibition of CP55940-induced calcium mobilization at 10 uM preincubated for 10 mins followed by CP55940-induction by fluo-4 AM dye-based fluorescence assay relative to SR141716A; type: functional, cell-based
Method in brief: (§1)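 Cell-based calcium mobilization, antagonist mode, single-concentration screen at 10 µM against CB1 and CB2. SR141716A served as the antagonist-mode positive control.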

Cannabinoid receptor 1 [7] = biological target: T2, Cannabinoid receptor 1; experiment: Antagonist activity at CB1 receptor (unknown origin) expressed in CHO cells assessed as inhibition of CP55940-induced calcium mobilization at 10 uM preincubated for 10 mins followed by CP55940-induction by fluo-4 AM dye-based fluorescence assay relative to SR141716A; type: functional, cell-based; method in brief: as §1
Cannabinoid receptor 2 [8] = biological target: T1, Cannabinoid receptor 2; experiment: Potency index, ratio of GW842166X EC50 to test compound EC50 for agonist activity at CB2 receptor (unknown origin); type: functional
Cannabinoid receptor 2 [9] = biological target: T1, Cannabinoid receptor 2; experiment: Potency index, ratio of CP55940 EC50 to test compound EC50 for agonist activity at CB2 receptor (unknown origin); type: functional

T1 sequence (P34972 whole entry): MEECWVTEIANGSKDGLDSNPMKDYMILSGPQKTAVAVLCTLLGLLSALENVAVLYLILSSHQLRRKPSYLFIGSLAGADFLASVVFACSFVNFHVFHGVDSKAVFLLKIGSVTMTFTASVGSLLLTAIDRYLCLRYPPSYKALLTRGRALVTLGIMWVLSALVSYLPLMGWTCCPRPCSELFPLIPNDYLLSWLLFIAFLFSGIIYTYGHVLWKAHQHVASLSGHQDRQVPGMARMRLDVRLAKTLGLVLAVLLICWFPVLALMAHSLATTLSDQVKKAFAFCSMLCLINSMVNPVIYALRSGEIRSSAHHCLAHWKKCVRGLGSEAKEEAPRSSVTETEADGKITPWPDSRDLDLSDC
T2 sequence (P21554 whole entry): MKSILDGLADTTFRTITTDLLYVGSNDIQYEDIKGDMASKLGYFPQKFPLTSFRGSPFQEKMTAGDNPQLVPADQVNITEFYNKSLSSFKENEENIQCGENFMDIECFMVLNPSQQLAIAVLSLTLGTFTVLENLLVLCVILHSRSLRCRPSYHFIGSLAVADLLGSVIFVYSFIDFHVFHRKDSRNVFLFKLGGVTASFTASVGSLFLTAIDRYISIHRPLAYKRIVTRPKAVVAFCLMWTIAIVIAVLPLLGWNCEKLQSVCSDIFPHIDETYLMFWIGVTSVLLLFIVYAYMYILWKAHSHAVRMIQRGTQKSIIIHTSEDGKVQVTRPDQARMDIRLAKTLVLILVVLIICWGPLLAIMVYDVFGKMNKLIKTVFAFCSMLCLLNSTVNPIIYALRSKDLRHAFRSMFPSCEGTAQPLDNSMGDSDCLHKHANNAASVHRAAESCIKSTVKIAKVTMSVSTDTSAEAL

Compound | Ratio EC50 (Homo sapiens) | Emax (Cannabinoid receptor 2 [1]) [%] | EC50 (Cannabinoid receptor 1 [2]) [nM] | Activity (Cannabinoid receptor 1 [3]) [%] | Activity (Cannabinoid receptor 2 [4]) [%] | EC50 (Cannabinoid receptor 2 [5]) [nM] | inhibition (Cannabinoid receptor 2 [6]) [%] | inhibition (Cannabinoid receptor 1 [7]) [%] | Ratio EC50 (Cannabinoid receptor 2 [8]) | Ratio EC50 (Cannabinoid receptor 2 [9])
CCCCNc1nnc(C(=O)NC2C3CC4CC(C3)CC2C4)cc1C(C)C (stereo not given) | 27 | 93 | 2610 | 89.3 | 97.1 | 96.2 | – | – | – | –
O=C(NC12CC3CC(CC(C3)C1)C2)c1ccc(N2CCOCC2)nn1 | – | – | > 10000 | -4.49 | 33.7 | > 10000 | 25.8 | – | – | –
CC(C)c1cc(NC2CCCC2)nnc1C(=O)NC1C2CC3CC(C2)CC1C3 (stereo not given) | > 1750 | 107 | > 10000 | 23.2 | 141 | 5.7 | – | 38.2 | – | –
CC(C)c1cc(NC2CCCC2)nnc1C(=O)NC1CCCCC1 | > 30 | 78 | > 10000 | 9.48 | 87.5 | 338 | – | – | – | –
CC(C)c1cc(NCCO)nnc1C(=O)NC12CC3CC(CC(C3)C1)C2 | > 235 | 114 | > 10000 | 13.4 | 125 | 42.6 | – | – | – | –
CC(C)c1cc(C(=O)NC2C3CC4CC(C3)CC2C4)nnc1N1CCOCC1 (stereo not given) | > 25 | 105 | > 10000 | -0.267 | 107 | 403 | – | 1.8 | – | –
CCCCNc1cc(C(C)C)c(C(=O)NC2C3CC4CC(C3)CC2C4)nn1 (stereo not given) | > 203 | 108 | > 10000 | 13.7 | 91.4 | 49.4 | – | – | – | –
CC(C)c1cc(N2CCOCC2)nnc1C(=O)NC12CC3CC(CC(C3)C1)C2 | > 25 | 93 | > 10000 | 3.8 | 117 | 396 | – | 16.9 | – | –
CC(C)c1cc(C(=O)NC2C3CC4CC(C3)CC2C4)nnc1Nc1cccc(Cl)c1 (stereo not given) | – | – | > 10000 | 2.12 | 19.2 | > 10000 | 19.4 | 5.1 | – | –
CC(C)c1cc(Nc2cccc(Cl)c2)nnc1C(=O)NC1C2CC3CC(C2)CC1C3 (stereo not given) | > 1 | 77 | > 10000 | -6.45 | 48 | 6700 | 44.3 | – | – | –
CC(C)c1cc(C(=O)NC2CCCCC2)nnc1N1CCOCC1 | > 10 | 99 | > 10000 | -4.03 | 107 | 970 | – | -8.12 | – | –
CC(C)c1cc(C(=O)NC2C3CC4CC(C3)CC2C4)nnc1NC1CCCC1 (stereo not given) | > 291 | 114 | > 10000 | 6.55 | 122 | 34.4 | – | 24.1 | > 10 | –
CC(C)c1cc(NCCO)nnc1C(=O)NC1C2CC3CC(C2)CC1C3 (stereo not given) | > 2020 | 94 | > 10000 | 17.4 | 137 | 4.96 | – | -8.39 | – | –
CC(C)c1cc(NC2CC2)nnc1C(=O)NC1C2CC3CC(C2)CC1C3 (stereo not given) | > 584 | 117 | > 10000 | 7.48 | 119 | 17.1 | – | – | – | –
CC(C)c1cc(C(=O)NC23CC4CC(CC(C4)C2)C3)nnc1N1CCOCC1 | > 29 | 125 | > 10000 | -2.98 | 101 | 349 | – | – | – | –
O=C(NCC1CCOCC1)c1cnc(Nc2ccc(Cl)cc2Cl)nc1C(F)(F)F [GW842166X] | > 29 | – | > 10000 | 18.2 | 129 | – | – | 11.8 | – | –
CC(C)c1cc(NCC2CC2)nnc1C(=O)NC1C2CC3CC(C2)CC1C3 (stereo not given) | > 210 | 135 | > 10000 | 31.3 | 125 | 47.7 | – | 22.1 | – | –

Compound | Ratio EC50 (Homo sapiens) | Emax (Cannabinoid receptor 2 [1]) [%] | EC50 (Cannabinoid receptor 1 [2]) [nM] | Activity (Cannabinoid receptor 1 [3]) [%] | Activity (Cannabinoid receptor 2 [4]) [%] | EC50 (Cannabinoid receptor 2 [5]) [nM] | inhibition (Cannabinoid receptor 2 [6]) [%] | inhibition (Cannabinoid receptor 1 [7]) [%] | Ratio EC50 (Cannabinoid receptor 2 [8]) | Ratio EC50 (Cannabinoid receptor 2 [9])
CC(C)c1cc(C(=O)NC2C3CC4CC(C3)CC2C4)nnc1NCC1CC1 (stereo not given) | 36 | 109 | 6050 | 39.3 | 113 | 167 | – | – | – | –
O=C(NC1CCCCC1)c1ccc(N2CCOCC2)nn1 | – | – | > 10000 | -3.69 | 17.7 | > 10000 | 16.3 | – | – | –
CC(C)c1cc(NCCO)nnc1C(=O)NC1CCCCC1 | > 12 | 81 | > 10000 | 14.8 | 91.1 | 842 | – | – | – | –
CC(C)c1cc(N2CCOCC2)nnc1C(=O)NC1C2CC3CC(C2)CC1C3 (stereo not given) | > 2730 | 91 | > 10000 | 26.1 | 126 | 3.67 | – | – | 94 | 8
CCC(CC)Nc1nnc(C(=O)NC2C3CC4CC(C3)CC2C4)cc1C(C)C (stereo not given) | – | – | > 10000 | -5.62 | 25 | > 10000 | 0.214 | 4.48 | – | –
CC(C)c1cc(N2CCOCC2)nnc1C(=O)NC1CCCCC1 | > 17 | 91 | > 10000 | 6.25 | 87.2 | 594 | – | -9.42 | – | –
CCCCNc1cc(C(C)C)c(C(=O)NC23CC4CC(CC(C4)C2)C3)nn1 | > 63 | 76 | 10000 | 10.7 | 64 | 159 | – | – | – | –
CC(C)c1cc(C(=O)NC2C3CC4CC(C3)CC2C4)nnc1NC1CCCCC1 (stereo not given) | > 50 | 91 | > 10000 | 2.64 | 106 | 199 | – | 39.3 | – | –
CC(C)c1cc(N2CCN(C)CC2)nnc1C(=O)NC1C2CC3CC(C2)CC1C3 (stereo not given) | – | – | > 10000 | 16.7 | 3.06 | > 10000 | 10.1 | 37.3 | – | –
CC(C)c1cc(NC(C)C(C)C)nnc1C(=O)NC1C2CC3CC(C2)CC1C3 (stereo not given) | > 3 | 77 | > 10000 | 10.7 | 82 | 2940 | – | 7.68 | – | –
O=C(NC1C2CC3CC(C2)CC1C3)c1ccc(N2CCOCC2)nn1 (stereo not given) | > 1 | 79 | > 10000 | 3.24 | 63.2 | 8420 | – | 17.7 | – | –
CC(C)c1cc(NC2CCCCC2)nnc1C(=O)NC1C2CC3CC(C2)CC1C3 (stereo not given) | > 25 | 81 | > 10000 | -0.238 | 119 | 398 | – | – | – | –
CC(C)c1cc(N2CCCCC2)nnc1C(=O)NC1C2CC3CC(C2)CC1C3 (stereo not given) | > 553 | 140 | > 10000 | 16 | 114 | 18.1 | – | 44.1 | – | –
CC(C)c1cc(NC2CCCC2)nnc1C(=O)NC12CC3CC(CC(C3)C1)C2 | > 33 | 80 | > 10000 | 19.5 | 95.5 | 301 | – | 44.5 | – | –
CC(C)c1cc(C(=O)NC2C3CC4CC(C3)CC2C4)nnc1N1CCCCC1 (stereo not given) | > 3 | 106 | > 10000 | -1.23 | 63 | 3450 | – | -3.84 | – | –
CC(C)c1cc(C(=O)NC2C3CC4CC(C3)CC2C4)nnc1NCCO (stereo not given) | > 100 | 127 | > 10000 | -0.906 | 124 | 99.9 | – | 1.87 | – | –
CCCCNc1cc(C(C)C)c(C(=O)NC2CCCCC2)nn1 | – | – | > 10000 | 8.74 | 13.4 | > 10000 | 50.6 | 47.9 | – | –
